Screens: PubChem, several laboratories
Myeloid diff 2 = compounds promoting myeloid differentiation | ER-HoxA9 myeloid progenitors, lysozyme-GFP differentiation, flow cytometry | calls only at 10 µM | 360,000 tested, 1% active;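 active means normalized GFP-positive differentiation at or above the plate's own cutoff, the solvent-only control mean plus 3 SD; inconclusive means no clear call, values can overlap the other calls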;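 further: cells exposed to compound for four days before flow analysis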
ABCB6 inh MLPCN = inhibitors of human ABC transporter ABCB6. Q9NP58. K562-ABCB6 porphyrin accumulation, flow cytometry, 1 h; active compounds read low. fluorescence ratio to DMSO, % at 10 µM. 360,000 tested, 0.19% active;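 active means fluorescence ratio to DMSO below 75%, the collection mean minus 3 SD; inconclusive means too few cells collected in the well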;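 further: signal is porphyrin accumulated inside mitochondria; lower ratio means ABCB6 inhibition with less porphyrin fluorescence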
Target sequence (Q9NP58 whole entry, looked up): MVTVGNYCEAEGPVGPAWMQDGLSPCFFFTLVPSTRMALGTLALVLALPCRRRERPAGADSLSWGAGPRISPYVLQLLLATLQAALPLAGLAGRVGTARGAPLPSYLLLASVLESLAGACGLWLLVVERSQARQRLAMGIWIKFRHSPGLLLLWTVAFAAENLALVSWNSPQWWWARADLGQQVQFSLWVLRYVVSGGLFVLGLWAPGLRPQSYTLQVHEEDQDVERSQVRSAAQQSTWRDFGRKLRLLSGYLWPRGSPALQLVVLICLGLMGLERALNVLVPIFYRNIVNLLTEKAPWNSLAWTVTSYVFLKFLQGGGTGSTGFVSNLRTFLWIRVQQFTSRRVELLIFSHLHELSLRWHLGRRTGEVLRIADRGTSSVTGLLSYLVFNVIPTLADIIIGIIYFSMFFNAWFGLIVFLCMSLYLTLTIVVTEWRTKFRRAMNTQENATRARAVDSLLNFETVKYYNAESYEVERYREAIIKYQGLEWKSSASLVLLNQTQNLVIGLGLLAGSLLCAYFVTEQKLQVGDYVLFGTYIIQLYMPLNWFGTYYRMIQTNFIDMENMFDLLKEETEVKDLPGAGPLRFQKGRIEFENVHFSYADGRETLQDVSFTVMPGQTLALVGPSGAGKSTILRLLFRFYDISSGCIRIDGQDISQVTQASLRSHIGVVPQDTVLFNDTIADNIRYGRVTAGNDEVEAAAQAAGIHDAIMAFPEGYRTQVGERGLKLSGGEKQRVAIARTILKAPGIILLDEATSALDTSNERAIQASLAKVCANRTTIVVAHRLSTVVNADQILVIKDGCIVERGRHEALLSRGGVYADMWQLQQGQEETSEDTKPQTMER
Xi reactivation = reactivates the inactive X chromosome in mouse fibroblasts; 360,000 tested, 0.055% active; XiGFP mouse fibroblasts, % GFP-positive cells imaging, 3 d; cells co-treated with 5-aza-dC sensitizer; scaled so ellipticine positive control = 100%; activation, % at 7.58 µM;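 active means mean normalized replicate activation at least 10% and every replicate at or above 10%; inconclusive means only one of the two criteria met; inactive means mean below 10% and not all replicates reach 10%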
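Material: XiGFP fibroblasts, SV40-immortalized; Buffer or medium: DMEM containing 5-aza-dC; Compound dosing: single point; Times: 3 days compound exposure.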
ABCB6 inh CP1 = inhibitors of human ABC transporter ABCB6. shares compounds with ABCB6 inh MLPCN. K562-ABCB6 porphyrin accumulation, flow cytometry, 1 h; active compounds read low. AID 602430. 700 tested, under 10 active. ratio response (% of DMSO), % at 10 µM;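 active means repeat-averaged ratio response below 75% of DMSO, the collection mean minus 3 SD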;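 further: median porphyrin fluorescence at 575 nm with 488 nm excitation from mitochondria; lower ratio means less porphyrin signal so ABCB6 inhibition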
K562 vector FC = activity in empty-vector K562 counter-screen for ABCB6 inhibitors; shares compounds with ABCB6 inh MLPCN; K562 empty-vector cells, flow cytometry fluorescence, 1 h; percent response (fluorescence), % at 100 µM; 25 tested, under 10 active; AID 624484;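 active means compounds whose half-maximal effective concentration is below 100 µM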
Numbers stand for hits; . = inactive; ? = inconclusive; / = not tested or not shown. The entries come from a sample that favours hits as a whole.

SMILES	Myeloid diff 2	ABCB6 inh MLPCN	Xi reactivation	ABCB6 inh CP1	others
Cc1ccc(Cn2nnc3c(=O)[nH]c(C4CCN(C(=O)c5cccs5)CC4)nc32)cc1	.	.	/	.
C#CCOc1ccccc1CNC1CCN(Cc2ccccc2)CC1	.	57	.	.
COc1cc(C(=O)OCC(=O)NC2CCCCC2)cc(OC)c1OC	.	.	.	/
CC12CCC(C(=O)N(CCCN3CCN(Cc4ccccc4)CC3)C1=O)C2(C)C (stereo not given)	.	.	.	/
COCC(=O)N1CC2(CN(Cc3ccccc3Cl)C2)c2c([nH]c3cc(OC)ccc23)[C@H]1CO	/	/	.	/
O=C(c1ccc(COc2ccccc2Br)o1)N1N=C(C(F)F)CC1(O)C(F)F (stereo not given)	.	.	.	.
CCOC(=O)c1[nH]c(C)c(C(=O)N2CCN(c3ccccc3)CC2)c1C	.	.	/	/
C[C@@H]1CN([C@@H](C)CO)C(=O)c2cc(NS(=O)(=O)c3cn(C)cn3)ccc2O[C@H]1CN(C)CC1CC1	/	/	.	/
COc1ccc(S(=O)(=O)N2CCN(C)CC2)cc1Br	.	.	/	/
Cc1ccc(NC(=O)CC2SCCNC2=O)cc1Cl (stereo not given)	.	67	/	.
Cc1c(C)n(CC(O)CN2CCCCC2)c2ccccc12 (stereo not given)	.	.	/	/
CC(C)NCc1nnc(-c2ccc(Cl)cc2)o1	.	71.0	.	.
CCC(C)c1c(O)nc(SCC(=O)N2CCCCC2)[nH]c1=O (stereo not given)	.	52	.	.
Cc1cc(C)c2c(N)c(C(=O)c3ccc(Cl)cc3)sc2n1	.	.	.	/
CCOc1cc(CNc2ncnc3nc[nH]c23)ccc1OC	.	73.0	.	.
CC1(C(=O)NS(=O)(=O)c2ccc(C#N)cc2)CCN1C(=O)C1(c2ccccc2)CCCC1 (stereo not given)	.	.	.	.
COc1ccc(CNc2ncnc3cc(Cl)ccc23)cc1OC	.	.	.	/
C[C@@H]1CN(C)C(=O)c2cc(NS(C)(=O)=O)ccc2O[C@H]1CN(C)C	/	/	.	/
CCCCn1ccnc1C(=O)c1cccc(S(=O)(=O)N2CC(C)CC(C)C2)c1 (stereo not given)	.	74.0	/	.
O=C(CC(c1ccc(F)cc1)c1ccco1)N1CCOCC1 (stereo not given)	.	72.0	/	.
C[C@@H]1CN([C@@H](C)CO)C(=O)c2cc(-c3cccc(C#N)c3)cnc2O[C@H]1CN(C)C(=O)c1cnccn1	/	/	.	/
C[C@H](CO)N1C[C@H](C)[C@H](CN(C)S(=O)(=O)c2cn(C)cn2)Oc2ccc(NS(=O)(=O)c3cn(C)cn3)cc2CC1=O	/	/	.	/
C[C@@H](NC(=O)C[C@@H]1CC[C@H]2[C@@H](COC[C@@H](O)CN2C)O1)c1ccccc1	/	/	.	/
COc1ccc(C)cc1Cn1nnc2ccccc21	.	.	.	/
COc1ccc2c3c([nH]c2c1)[C@H](CO)N(C(=O)NC(C)C)CC31CCN(Cc2ccc(F)cc2)CC1	/	/	.	/
SMILES	Myeloid diff 2	ABCB6 inh MLPCN	Xi reactivation	ABCB6 inh CP1	others
O=C(NCc1ccccc1)c1cc(-c2cccs2)on1	.	62.0	/	.
CCOc1ccc(NC(=O)c2cccc(NC(=O)c3ccccc3)c2)cc1	.	.	.	/
COc1ccc(CCNC(=O)C2CCCN(C(=O)c3ccc(Cl)cc3)C2)cc1 (stereo not given)	.	73	.	.
COc1cc(NC(=O)Cc2ccccc2)ccc1NC(=O)c1ccco1	.	.	/	/
CC(C)C[C@H]1COCc2cn(nn2)CC[C@H](Cc2ccccc2)C(=O)N1	/	/	.	/
COc1cccc(CNC(=O)C2CCCN(C(=O)c3ccc(Cl)cc3)C2)c1 (stereo not given)	.	.	.	/
CCOC(=O)N1CCN(S(=O)(=O)c2ccc(F)c(C(=O)Nc3cccc(C)c3C)c2)CC1	.	72	/	.
Cc1noc(C)c1NC(=O)N(C)C[C@H]1Oc2ccc(NC(=O)CCCN(C)C)cc2CC(=O)N([C@@H](C)CO)C[C@@H]1C	/	/	.	/
Cc1c(C#N)c(NC(=O)C(C)C)n(Cc2ccccc2)c1C	.	74.0	.	.
CC(=O)c1ccc(Oc2ccc(C(C)=O)cc2)cc1	.	.	/	/
COc1ccc(Cl)cc1NC(=O)COC(=O)CCCC1=NS(=O)(=O)c2ccccc2N1	.	.	.	.
Clc1ccc(-c2csc3ncnc(Cl)c23)cc1	.	.	.	/
O=C(Nc1cccnc1)c1ccc(Oc2ccccc2)cc1	.	.	/	/
NC(=O)CCC(NS(=O)(=O)c1ccc(Cl)cc1)C(=O)NCc1ccc(Cl)cc1 (stereo not given)	.	.	.	/
O=C(NCc1ccc(F)cc1)c1cc(-c2cccs2)on1	.	.	/	/
CNC(=O)c1cc(Nc2nnc(-c3ccc(C)c(S(N)(=O)=O)c3)c3ccccc23)ccc1OC	.	74.0	.	.
CCOc1ccc(C(=O)NCC(C)C)cc1	.	74	/	.
Cc1ccc(NC(=O)COC(=O)Cn2nc(C)c([N+](=O)[O-])c2C)c([N+](=O)[O-])c1	.	.	.	/
COCC(=O)N1CC[C@@H]2[C@H]1c1cc(-c3cccc(OC)c3)ccc1N(C)[C@H]2CO	/	/	.	/
CCOc1cc(NC(=S)NCC2CCCO2)c(OCC)cc1NC(=O)c1ccc(OC)cc1 (stereo not given)	.	.	.	/
CNC(=O)C[C@@H]1CC[C@@H]2[C@H](COc3ccc(NC(=O)Cc4cccs4)cc3C(=O)N2C)O1	/	/	.	/
O=C(CN1C(=O)NC2(CCCC2)C1=O)NCc1ccco1	.	.	.	/
COc1ccc(C[C@@H]2CCc3cnnn3COC[C@@H](c3ccccc3)NC2=O)cc1	/	/	.	/
Cc1ccccc1CS(=O)(=O)c1ncc(Cl)c(C(=O)Nc2ccc(F)cc2)n1	?	36	.	/	K562 vector FC=.
CCN(CC)S(=O)(=O)c1cccc(-c2nnc(SCC(=O)NCCC3=CCCCC3)n2N)c1	.	71	/	.
SMILES	Myeloid diff 2	ABCB6 inh MLPCN	Xi reactivation	ABCB6 inh CP1	others
CCN1[C@H](C(=O)NCCCN(C)C)[C@@H](CO)[C@@H]2Cn3c(ccc(-c4ccccc4OC)c3=O)[C@@H]21	/	/	.	/
CCS(=O)(=O)N1CC2(C1)[C@H](c1ccccc1)[C@@H](CO)N2CC1CCCC1	/	/	.	/
COc1ccc(-n2cc(CNC(C)c3ccncn3)c(-c3cccc(F)c3)n2)cc1 (stereo not given)	.	.	.	/
CCc1ccc(CCC(=O)Nc2sc(C)c(C)c2C(=O)OC)o1	.	69	/	.
CCOc1ccc(C(=O)CCC(=O)Nc2cc(C)ccn2)cc1	.	74.0	.	.
CCCCCCSc1ccc([C@@H]2[C@@H]3C(=O)N(C)C(=O)[C@@H]3[C@]3(C(=O)OC)CCCCN23)cc1OC	.	.	.	/
O=C(c1cc(-c2ccccc2)nc2ccccc12)N1CCN(c2ccccn2)CC1	.	.	/	/
Cc1ccc(OCC(O)CNC(=O)c2ccccc2C(=O)O)cc1 (stereo not given)	.	71	/	.
